LEDGF integ inh: blocks HIV-1 LEDGF/p75-dependent DNA integration; TR-FRET IN-LEDGF/p75 DNA integration, Eu/Cy5; inhibition, % at 3.7 µM; 370,000 tested, 0.64% active; AID 743269;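 active means inhibition above the screen-wide mean plus 3 SD, cut at about 13% in these data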;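 further: signal is the Cy5 over europium emission ratio at 671 and 618 nm; 0% = plate median of compound wells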
SIAE inh: inhibitors of human sialic acid acetylesterase SIAE; Q9HAT2; AID 1053197; inhibition, % at 9.66 µM; SIAE FP-Rh probe binding, fluorescence polarization; 370,000 tested, 0.69% active;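 active means inhibition above a cutoff: mean of compounds within the control limits plus 3 SD of those, cut at about 17% in these data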;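 further: 0% = plate median of compound wells and 100% = probe without SIAE protein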
mABHD4 FP: inhibitors of mouse ABHD4. Q8VD66. purified mABHD4, FP-Rh probe fluorescence polarization. inhibition, % at 8.92 µM. 370,000 tested, 0.54% active. AID 720543;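 active means inhibition exceeding the mean over every tested compound plus 3 SD, cut at about 30% in these data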;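 further: 0% = plate median of compound wells and 100% = S159A mutant with DMSO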
Target sequence (Q8VD66 whole entry, looked up): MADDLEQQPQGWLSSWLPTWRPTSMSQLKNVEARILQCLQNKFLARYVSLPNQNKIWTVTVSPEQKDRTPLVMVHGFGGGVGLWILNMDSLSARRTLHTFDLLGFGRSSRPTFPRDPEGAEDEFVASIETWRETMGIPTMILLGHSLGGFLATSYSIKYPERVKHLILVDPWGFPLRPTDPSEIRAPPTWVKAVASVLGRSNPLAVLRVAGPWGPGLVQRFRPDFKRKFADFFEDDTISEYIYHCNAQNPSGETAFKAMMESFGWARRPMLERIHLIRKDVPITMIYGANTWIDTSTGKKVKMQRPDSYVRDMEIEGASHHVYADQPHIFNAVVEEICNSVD
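Assay system: mouse ABHD4 enzyme, wild type / Also added: fluorescent activity-based probe FP-Rh / Doses: single nominal dose of 8.92 µM, 0.89% DMSO final / Timing: 45 min compound pre-incubation plus 60 min probe step, 25 °C / Signal: FP readout, ex 525 nm / em 598 nm / Control set: S159A mutant/DMSO as 100%, compound-well median as 0%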
HTRA1 inhibitor: blocks human HTRA1 serine peptidase; Q92743; recombinant HTRA1, FP-rhodamine activity-based probe, fluorescence polarization; inhibition, % at 5.96 µM; 340,000 tested, 0.5% active; AID 504803; in the data active means inhibition above about 36%;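 further: 0% = enzyme with DMSO and 100% = wells lacking enzyme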
TCR-CD3 inh: human TCR-CD3 binding inhibition | TAMRA-labeled TCR probe fluorescence, biochemical | inhibition, % at 9.4 µM | 360,000 tested, 0.37% active; in the data active means inhibition above about 19%;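 further: recombinant mutant TCR 2C K166C tagged with TAMRA read by polarization; 0% = receptor in buffer alone and 100% = receptor with positive control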
TDP2 absorb: TDP2 (human) inhibition, absorbance primary screen; AID 720702; inhibition, % at 12.8 µM; 370,000 tested, 0.34% active; recombinant TDP2, T5PNP hydrolysis, p-nitrophenol absorbance 415 nm;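 active means inhibition above the mean of all tested compounds plus 3 SD, set per campaign, cut at about 25% in these data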;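 further: 0% = DMSO with enzyme and 100% = buffer with substrate but no TDP2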
Target sequence (O95551 whole entry, looked up): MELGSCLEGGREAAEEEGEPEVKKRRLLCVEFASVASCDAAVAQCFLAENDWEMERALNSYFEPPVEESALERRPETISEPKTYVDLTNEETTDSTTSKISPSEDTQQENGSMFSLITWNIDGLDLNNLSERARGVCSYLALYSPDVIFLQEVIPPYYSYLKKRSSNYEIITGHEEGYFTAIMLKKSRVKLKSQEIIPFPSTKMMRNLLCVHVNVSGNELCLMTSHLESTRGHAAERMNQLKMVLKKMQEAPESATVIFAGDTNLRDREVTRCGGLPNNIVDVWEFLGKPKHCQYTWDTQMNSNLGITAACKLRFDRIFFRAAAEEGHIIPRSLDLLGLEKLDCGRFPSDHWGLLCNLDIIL
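Evaluation: % inhibition relative to enzyme-containing and enzyme-free wells. Material: recombinant human TDP2. Benchmarks: enzyme-free and DMSO wells. Timing: enzyme reaction with compound for 2 h at 37 °C. Compound dosing: 12.8 µM only. Measured by: p-Nitrophenol epi absorbance. Reagent: T5PNP substrate at 5 mM, a TopII-DNA adduct mimic. Replication: single well per compound.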
IN multimer up: counter-screen for LEDGF/p75 integration inhibitors: HIV-1 integrase multimerization activators; shares compounds with LEDGF integ inh; TR-FRET HIV-1 integrase multimerization, biochemical; activation, % at 7.7 µM; 2,000 tested, 17% active; AID 1053131; in the data active means activation above about 8.9%
TR-FRET interf: counter-screen for LEDGF/p75 integration inhibitors: TR-FRET optical interference. shares compounds with LEDGF integ inh. TR-FRET optical interference counterscreen, HIV-1 IN multimerization. inhibition, % at 7.7 µM. 2,000 tested, under 10 active. AID 1053135;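 active means inhibition above the mean over all tested compounds plus 3 SD, which no compound reached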;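 further: 0% = integrase with antibodies and DMSO and 100% = antibodies without integrase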
IN-LEDGF confirm: LEDGF/p75-dependent HIV-1 integration inhibition, confirmation | shares compounds with LEDGF integ inh | TR-FRET LEDGF/p75-dependent HIV-1 integration, biochemical | inhibition, % at 3.7 µM | 2,000 tested, 36% active; in the data active means inhibition above about 14%
Starred values were filed as active, the others as inactive; x = no result shown. Sampled rows, rich in hits. Any-hit rate of the full collection: about 2.2%.

SMILES | LEDGF integ inh | SIAE inh | mABHD4 FP | HTRA1 inhibitor | TCR-CD3 inh | TDP2 absorb | IN multimer up | TR-FRET interf | IN-LEDGF confirm
CC(C)N(C(N)=NC(=O)OCc1ccccc1)C(C)C | 0 | -6 | -4 | x | x | 9 | x | x | x
Cc1ccc(S(=O)(=O)N(C)C[C@@H]2OCc3cnnn3CCCC(=O)N([C@@H](C)CO)C[C@@H]2C)cc1 | 2 | -1 | 5 | 6 | -4 | 0 | x | x | x
COCC(=O)N1CCC(Oc2ccc(C(=O)N3C[C@@H](C)O[C@@H](C)C3)cc2)CC1 | 1 | 6 | -2 | 4 | 1 | 0 | x | x | x
Cc1cc(=O)oc2cc(NC(=O)CC3(CC(=O)O)CCCC3)ccc12 | 21* | 8 | 2 | x | 3 | 17 | -2 | 5 | 2
COc1ccc2ccc3c(c2c1)N=CC1(O3)N(C)c2ccccc2C1(C)C (configuration not stated) | x | x | x | 28 | x | x | x | x | x
CCCCn1nnnc1C1(C)CCC(=O)N1CCCn1ccnc1 (configuration not stated) | 16* | 7 | 9 | x | 2 | 7 | 4 | -13 | 7
NC(=S)NN=Cc1ccc(-c2ccc(S(=O)(=O)Nc3ncccn3)cc2)o1 | 15* | -7 | 19 | 7 | 9 | 5 | 7 | -35 | 34*
C=Cc1ccc(C(=O)N(Cc2ccc(F)cc2)C(C(=O)N(C)C2CCCC2)c2ccc(OC)c(OC)c2)cc1 (configuration not stated) | -5 | 0 | -6 | x | x | -3 | x | x | x
C=CCN(C)CC#Cc1ccc(F)cc1 | 2 | -1 | -4 | x | x | 5 | x | x | x
COc1cc(C)c2c(c1C=O)Oc1c(c(C)c(O)c3c1C(O)OC3=O)OC2=O (configuration not stated) | 90* | -2 | 26 | 8 | -8 | -4 | 1 | -3 | 92*
CCOc1ccc(C(=O)C[n+]2ccccc2C)cc1 | 14* | 0 | -2 | 2 | -8 | 4 | 0 | 1 | -3
C[C@@H]1COc2cccc(NCCCN3CCOCC3)c2S(=O)(=O)N1 | 1 | 6 | -5 | x | 8 | 10 | x | x | x
CCCCC(=O)Nc1cccc(NC(=O)CC)c1 | 25* | -5 | -8 | 3 | -8 | 9 | 6 | -32 | 1
COc1cc(NC(=S)NCc2cccnc2)c(OC)cc1Cl | 80* | 6 | -3 | 4 | 8 | 5 | 1 | -4 | 2
Oc1ccc(C=Nc2cccc3ncccc23)c(O)c1 | 16* | 6 | 19 | 16 | 3 | 9 | 17* | -60 | 22*
COc1ccccc1S(=O)(=O)N(C)C[C@H]1OCc2cnnn2CCCC(=O)N([C@@H](C)CO)C[C@@H]1C | 53* | -2 | 1 | 2 | 13 | 11 | 0 | 0 | -17
Cn1nnnc1SCC(=O)NCc1ccccc1 | -1 | -1 | -4 | 0 | 1 | -4 | x | x | x
COc1ccc(/C=C/C(=O)Nc2ccc(N3CCOCC3)cc2)cc1 | -1 | -2 | 7 | -1 | 5 | 8 | x | x | x
O=C(c1ccc2c(c1)N(Cc1ccccc1F)C(=O)c1ccccc1S2)N1CCOCC1 | 30* | 7 | 8 | x | 3 | 1 | 1 | -3 | -7
Cc1ccccc1-c1ccc2c(c1)[C@@H]1C[C@H]3[C@@H](CN1CC2)[C@H](C)ON3C | -3 | 14 | -1 | x | -2 | 2 | x | x | x
COC(=O)[C@H]1C[C@H]2[C@@H]3CC[C@H]4C[C@@H](OC)CC[C@]4(C)[C@H]3CC[C@]2(C)[C@@]2(CCCO2)O1 | 49* | 4 | -5 | 2 | -2 | -5 | 1 | -6 | 4
CN1CCN(CP(=O)(N2CCOCC2)N2CCOCC2)CC1 | 27* | 3 | 5 | 1 | 2 | 2 | 6 | -21 | 3
Cc1ccc(-c2cc(-c3n[nH]c(=S)o3)c3ccccc3n2)cc1 | 0 | -2 | -4 | -13 | 0 | -1 | x | x | x
Nn1c(SCC(=O)N2CCCCCC2)nnc1-c1ccncc1 | 26* | 3 | 6 | 4 | 6 | 5 | 1 | -3 | 1
CC1=C(n2nnc([N+](=O)[O-])n2)C(c2cccnc2)C(C#N)=C(N)O1 (configuration not stated) | 30* | 4 | 4 | 1 | 5 | 13 | 2 | -9 | -2
SMILES | LEDGF integ inh | SIAE inh | mABHD4 FP | HTRA1 inhibitor | TCR-CD3 inh | TDP2 absorb | IN multimer up | TR-FRET interf | IN-LEDGF confirm
COCCCN1C(=O)C(=O)/C(=C(/O)c2ccccc2)C1c1ccc2c(c1)OCO2 (configuration not stated) | 30* | 1 | 7 | 0 | -9 | -8 | -1 | 4 | 3
CC1(C)CCCN(C(=O)c2coc(=O)c(Br)c2)C1 | 22* | -1 | -6 | -3 | -1 | 7 | 16* | -83 | 65*
C=CCN1C(=O)[C@@H](CC(=O)N2CCC(c3ccccc3)CC2)[C@]2(C(=O)OCC)CCCCC/C=C/12 | -2 | -1 | 2 | x | x | 5 | x | x | x
O=C1/C(=C/c2ccco2)Oc2c1ccc(O)c2CN1CCCCC1 | 22* | 4 | 20 | 6 | -1 | 6 | 13* | -65 | 23*
Cc1cccc(C)c1NC(=O)NCCSc1snnc1C | 15* | -1 | 1 | 3 | -3 | 3 | 0 | 0 | 2
Cc1c(NC(=O)CN2CCN(c3ccccc3)CC2)c(=O)n(-c2ccccc2)n1C | 0 | -3 | -6 | -3 | -1 | 1 | x | x | x
N#Cc1c(SCC(=O)Nc2cccc(F)c2)sc2c(O)cc(=O)[nH]c12 | 17* | -5 | -40 | -20 | 8 | -3 | 7 | -38 | 5
CN(C)Cc1c(O)c(Cl)cc2c3c(c(=O)oc12)CCCC3 | 4 | 2 | 5 | 3 | 6 | 4 | x | x | x
CC1CN(C(=O)CS(=O)(=O)Cc2ccc(Cl)cc2)CC(C)O1 (configuration not stated) | 1 | 1 | 3 | 5 | 0 | 5 | x | x | x
Cc1ccc2c(c1)c1c3n2CCN(C(=O)C2CC2)C3CCC1 (configuration not stated) | 3 | 12 | 7 | 5 | -2 | -10 | x | x | x
CCN(Cc1ccc(NC(C)=O)cc1)CC1CCCN(CCc2cccc(OC)c2)C1 (configuration not stated) | 63* | 2 | -4 | 2 | -1 | 2 | 0 | 3 | 0
Cc1cc(N2CCN(C(=O)Oc3ccc(-c4ccccc4)cn3)CC2)c2ccccc2n1 | 7 | -1 | 12 | x | x | -11 | x | x | x
